Assay results collected from several papers.
Each line is one published result; the experiments were not run side by side.
Target: Bone morphogenetic protein receptor type-1A (BMPR1A, Homo sapiens, UniProt P36894)
Tested at: 1 µM

Cc1nccc(COC(=O)N2C[C@@H]3[C@@H](CNC(=O)c4ccc5[nH]nnc5c4)[C@@H]3C2)n1 — remaining binding (binding, competition with immobilised ligand): 85%
C[C@H]1CCN(c2nccc(-c3cnn4ncccc34)n2)C1 — remaining binding (binding): 68%
CC(=O)N1CCC(c2ccc(C(=O)NC(=N)N)cc2C(F)(F)F)CC1 — remaining binding (binding, competition with immobilised ligand): 100%
CCN1CCN(Cc2ccc(C(=O)Nc3ccc(C)c(Oc4ccc5c(c4)CC(=O)N5)c3)cc2C(F)(F)F)CC1 — remaining binding (binding, competition with immobilised ligand): 100%
O=C(NCCCN1CCOCC1)c1ccc(Nc2nccc(-c3cc4ccccc4s3)n2)cc1 — remaining binding (binding, competition with immobilised ligand): 78%
COc1cnc(Nc2cccc(S(N)(=O)=O)c2)nc1N1CCN(c2ccccc2)CC1 — remaining binding (binding, competition with immobilised ligand): 100%
CN(c1nccc(-c2cnn3ncccc23)n1)C1CC1 — remaining binding (binding): 78%
CS(=O)(=O)NCC[C@H](NC(=O)c1cncc2c1cnn2-c1ccc(F)cc1)c1ccnc(S(C)(=O)=O)c1 — remaining binding (binding, competition with immobilised ligand): 92%
Nc1ncc2c(n1)-c1c([nH]c3ccc(C#CC4CC4)cc13)CCCC2 — remaining binding (binding, competition with immobilised ligand): 95%
N[C@H]1CCN(c2nccc(-c3cnn4ncccc34)n2)C1 — remaining binding (binding): 75%
O=C(NCCCN1CCOCC1)c1ccc(Nc2ncc(Cl)c(-c3ccc(Cl)s3)n2)cc1 — remaining binding (binding, competition with immobilised ligand): 86%
COc1cnc(Nc2cccc(S(N)(=O)=O)c2)nc1N1CCN(c2ccccc2)C(=O)C1 — remaining binding (binding, competition with immobilised ligand): 67%
O=C(Nc1c[nH]nc1C(=O)NC1CCNCC1)c1cc(F)cc(F)c1 — remaining binding (binding, competition with immobilised ligand): 89%
CN(CCCC(F)(F)F)c1nccc(-c2cnn3ncccc23)n1 — remaining binding (binding): 83%
CC1=C(C#N)[C@@H](c2ccc3[nH]nc(C)c3c2)C(C#N)=C(c2ccc(Cl)cc2)N1 — remaining binding (binding, competition with immobilised ligand): 98.6%
O=C(c1ccc(Nc2nccc(-c3cc4ccccc4s3)n2)cc1)N1CCC(N2CCCC2)CC1 — remaining binding (binding, competition with immobilised ligand): 75%
CN(C)c1ncnc(-c2ccc3nc(Nc4cc(CN5CCN(C(=O)CC(F)(F)F)CC5)ccn4)[nH]c3c2)c1Cl — remaining binding (cell-free assay, competition with immobilised ligand): 95%
CN(C)c1nccc(-c2cnn3ncccc23)n1 — remaining binding (binding): 81%
O=C(NS(=O)(=O)c1ccc(NCC2CCOCC2)c([N+](=O)[O-])c1)c1ccc(N2CCN(Cc3ccc(C(F)(F)F)cc3-c3ccc(Cl)cc3)CC2)cc1Oc1cnc2[nH]ccc2c1 — remaining binding (cell-free assay, competition with immobilised ligand): 81%
C=CC(=O)N1CCC(C(=O)NCC(=O)N2CCN(c3nc(-c4cnc(N)nc4C(F)F)nc(N4CCOCC4)n3)CC2)CC1 — remaining binding (binding, competition with immobilised ligand): 80%
